# Reference: ChEMBL document CHEMBL1124174, “Substituted benzamides. 1. Potential nondopaminergic antagonists of chemotherapy-induced nausea and emesis” (J Med Chem, 1988)
# “And” between values parts separate entries of the source, which are not always exact repeats. Identical values can stand only once.
# Key:
# Mustela putorius furo [1] = assay: In vivo protection against cisplatin-induced emesis in ferret measured as emetic episodes for twice the dose of 0.3 mg/kg and in 6 ferrets; assay type: functional
# Method in brief: (§1)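 Nonfasted castrated male Fitch ferrets (1–1.5 kg) carried jugular vein catheters implanted at least 48 h earlier under general anesthesia. Test compound or saline was given iv twice, 5 min before and 90 min after cisplatin (12 mg/kg iv; 12 mg/mL in warm saline). Emesis was watched for 4 h, with events within 1 min counted as one episode. % protection is relative to a pooled historical-plus-concurrent control, with t test versus saline.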
# Canis familiaris [2] = assay: In vivo protection against cisplatin-induced emesis in dog measured as percentage protection for twice the dose of 0.1 mg/kg and in 3 […]; assay type: functional, Canis lupus familiaris
# [3] = molecular target: D(2) dopamine receptor (Rattus norvegicus) (UniProt P61169); assay: In vivo antagonistic activity against dopamine D2 receptor was measured as catalepsy in rat when administered subcutaneously; assay type: functional, organism-based
# Sequence of D(2) dopamine receptor (Rattus norvegicus) (P61169 whole entry): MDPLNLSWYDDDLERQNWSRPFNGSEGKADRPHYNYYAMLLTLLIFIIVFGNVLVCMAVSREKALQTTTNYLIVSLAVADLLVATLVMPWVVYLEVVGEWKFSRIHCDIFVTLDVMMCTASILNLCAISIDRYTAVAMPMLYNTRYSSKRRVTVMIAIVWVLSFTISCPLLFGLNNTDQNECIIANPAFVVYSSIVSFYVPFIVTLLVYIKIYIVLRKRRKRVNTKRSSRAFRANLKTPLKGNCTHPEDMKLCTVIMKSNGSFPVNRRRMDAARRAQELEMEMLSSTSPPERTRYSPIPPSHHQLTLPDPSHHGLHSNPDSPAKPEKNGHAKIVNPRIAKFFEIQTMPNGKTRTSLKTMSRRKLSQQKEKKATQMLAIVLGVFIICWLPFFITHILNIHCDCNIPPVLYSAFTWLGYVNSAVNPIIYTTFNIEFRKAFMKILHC
# Method in brief: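 Male Long Evans rats (275 g) received graded sc doses in dilute aqueous HCl (pH 4.5-5.5). They were observed 180 min for catalepsy, scored when the animal stayed stationary ≥15 s on a four-cork template.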
# Canis familiaris [4] = assay: In vivo antagonism of cisplatin-induced emesis in dog measured as emetic episodes, twice the dose of 1 mg/kg in 2 dogs; assay type: functional, Canis lupus familiaris
# Method in brief: (§2)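 Nonfasted mature male or female beagles were dosed sc twice, 30 min before and 120 min after cisplatin (3 mg/kg iv; 3 mg/mL in warm 0.9% saline, used immediately). Emesis was observed up to 5 h; events within 2 min counted as one episode. Results were given as mean emetic episodes and % protection versus a dynamic control (historical and concurrent saline means pooled). t test versus saline.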
# Canis familiaris [5] = assay: In vivo protection against cisplatin-induced emesis in dog measured as emetic episodes for twice the dose of 0.1 mg/kg and in 3 […]; assay type: functional, Canis lupus familiaris
# Mustela putorius furo [6] = assay: Cisplatin-induced emesis in ferret measured as stereotypy […] when administered iv […] twice daily; assay type: functional
# Mustela putorius furo [7] = assay: In vivo protection against cisplatin-induced emesis in ferret measured as percentage protection for twice the dose of 0.3 mg/kg and in 6 ferrets; assay type: functional; method in brief: as §1
# Canis familiaris [8] = assay: In vivo antagonism of cisplatin-induced emesis in dog measured as percentage protection for twice the dose of 0.1 mg/kg in 2 dogs; assay type: functional, Canis lupus familiaris; method in brief: as §2
# Canis familiaris [9] = assay: In vivo protection against cisplatin-induced emesis in dog measured as emetic episodes for twice the dose of 0.3 mg/kg and in 5 […]; assay type: functional, Canis lupus familiaris
# Mustela putorius furo [10] = assay: In vivo protection against cisplatin-induced emesis in ferret measured as p emetic episodes for twice the dose of 0.9 mg/kg and in 6 ferrets; assay type: functional; method in brief: as §1
# Canis familiaris [11] = assay: In vivo antagonism of cisplatin-induced emesis in dog measured as percentage protection for twice the dose of 0.3 mg/kg in 2 dogs; assay type: functional, Canis lupus familiaris; method in brief: as §2
# [12] = molecular target: D(2) dopamine receptor (Rattus norvegicus) (UniProt P61169); assay: In vivo antagonism activity against D2 receptor was measured as stereotypy in rat when administered subcutaneously; assay type: functional, organism-based
# Method in brief: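 Male Long Evans rats (275 g) were dosed sc in dilute aqueous HCl (pH 4.5-5.5) 30 min before apomorphine (1 mg/kg sc).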
# Mustela putorius furo [13] = assay: In vivo antagonism of cisplatin-induced emesis in ferret measured as emetic episodes, twice the dose of 3 mg/kg and in 3 ferrets; assay type: functional
# Method in brief: (§3)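 Nonfasted castrated male Fitch ferrets (1–1.5 kg) had jugular catheters implanted ≥48 h earlier under anesthesia. Compounds or saline were given iv twice, 5 min before and 90 min after cisplatin (12 mg/kg iv; 12 mg/mL in warm 0.9% saline). Emesis was observed up to 4 h; events within 1 min counted as one episode. Results were given as mean emetic episodes and % protection versus a pooled historical/concurrent control. t test versus saline.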
# Mustela putorius furo [14] = assay: In vivo antagonism of cisplatin-induced emesis in ferret measured as percentage protection for twice the dose of 3 mg/kg and […]; assay type: functional; method in brief: as §3
# Mustela putorius furo [15] = assay: In vivo protection against cisplatin-induced emesis in ferret measured as percentage protection for twice the dose of 2.7 mg/kg and in 0.1 ferrets; assay type: functional; conditions: in the assay text read “in 3 ferrets” for “in 0.1 ferrets”; method in brief: as §1
# Mustela putorius furo [16] = assay: In vivo protection against cisplatin-induced emesis in ferret measured as percentage protection for twice the dose of 0.1 mg/kg and in 3 ferrets; assay type: functional; method in brief: as §1
# Mustela putorius furo [17] = assay: In vivo protection against cisplatin-induced emesis in ferret measured as percentage protection for twice the dose of 0.9 mg/kg and in 6 ferrets; assay type: functional; method in brief: as §1
# Mustela putorius furo [18] = assay: In vivo antagonism of cisplatin-induced emesis in ferret measured as emetic episodes, twice the dose of 0.1 mg/kg and in 3 ferrets; assay type: functional; method in brief: as §3
# Canis familiaris [19] = assay: In vivo antagonism of cisplatin-induced emesis in dog measured as percentage protection for twice the dose of 1 mg/kg in 2 dogs; assay type: functional, Canis lupus familiaris; method in brief: as §2
# Mustela putorius furo [20] = assay: In vivo protection against cisplatin-induced emesis in ferret measured as emetic episodes for twice the dose of 2.7 mg/kg and in 3 ferrets; assay type: functional; method in brief: as §1
# Mustela putorius furo [21] = assay: In vivo protection against cisplatin-induced emesis in ferret measured as emetic episodes for twice the dose of 0.1 mg/kg and in 3 ferrets; assay type: functional; method in brief: as §1
# Canis familiaris [22] = assay: In vivo antagonism of cisplatin-induced emesis in dog measured as emetic episodes, twice the dose of 0.3 mg/kg in 2 dogs; assay type: functional, Canis lupus familiaris; method in brief: as §2
# Canis familiaris [23] = assay: In vivo protection against cisplatin-induced emesis in dog measured as percentage protection twice the dose of 0.1 mg/kg and in 3 dogs
# D(2) dopamine receptor = D(2) dopamine receptor (Rattus norvegicus, UniProt P61169); assay: In vitro antagonistic activity against Dopamine receptor D2 was evaluated for the inhibition of [3H]spiperone binding
# Sequence of D(2) dopamine receptor (P61169 whole entry): as above
# Method in brief: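 Rat striatal membranes were prepared by differential centrifugation in 50 mM Tris pH 7.4 at 4 °C. Membrane protein (10 mg) was incubated 15 min at 37 °C with 0.1 nM [3H]spiperone and varying competitor concentrations. Buffer: 50 mM Tris HCl pH 7.5, 0.1% ascorbic acid, pargyline, 120 mM NaCl, 5 mM KCl, 2 mM CaCl2, 1 mM MgCl2. (+)-Butaclamol defined nonspecific binding. Bound ligand was collected by filtration and scintillation counted. IC50 by log-logit regression.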
# Canis familiaris [24] = assay: cisplatin-induced emesis in dog was measured for when administered twice daily; conditions: Canis lupus familiaris
# Canis familiaris [25] = assay: In vivo antagonism of cisplatin-induced emesis in dog measured as emetic episodes, twice the dose of 0.1 mg/kg in 2 dogs; assay type: functional, Canis lupus familiaris; method in brief: as §2
# Mustela putorius furo [26] = assay: In vivo antagonism of cisplatin-induced emesis in ferret measured as percentage protection for twice the dose of 3 mg/kg
# [27] = molecular target: D(2) dopamine receptor (Canis lupus familiaris) (UniProt Q9GJU1); assay: In vivo antagonism activity against dopamine D2 receptor was measured as emesis in dog when administered subcutaneously; assay type: functional, organism-based
# Sequence of D(2) dopamine receptor (Canis lupus familiaris) (Q9GJU1 whole entry): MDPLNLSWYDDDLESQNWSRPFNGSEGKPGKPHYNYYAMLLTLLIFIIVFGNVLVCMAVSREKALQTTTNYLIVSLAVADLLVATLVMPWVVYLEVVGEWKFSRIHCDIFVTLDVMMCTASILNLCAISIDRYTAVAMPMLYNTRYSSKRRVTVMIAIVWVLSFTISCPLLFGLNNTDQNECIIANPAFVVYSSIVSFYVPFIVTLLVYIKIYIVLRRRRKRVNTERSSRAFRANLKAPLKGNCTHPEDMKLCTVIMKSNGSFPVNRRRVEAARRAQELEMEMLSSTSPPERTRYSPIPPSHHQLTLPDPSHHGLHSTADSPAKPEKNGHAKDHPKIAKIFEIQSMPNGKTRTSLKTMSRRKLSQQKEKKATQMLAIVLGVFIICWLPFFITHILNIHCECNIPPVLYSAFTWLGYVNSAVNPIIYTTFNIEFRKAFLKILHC
# Mustela putorius furo [28] = assay: In vivo antagonism of cisplatin-induced emesis in ferret measured as emetic episodes, twice the dose of 0.3 mg/kg and in 3 ferrets; assay type: functional; method in brief: as §3
# Canis familiaris [29] = assay: In vivo protection against cisplatin-induced emesis in dog measured as emetic episodes for twice the dose of 0.9 mg/kg and in 3 […]; assay type: functional, Canis lupus familiaris
# Mustela putorius furo [30] = assay: In vivo antagonism of cisplatin-induced emesis in ferret measured as emetic episodes, twice the dose of 3 mg/kg and in 2 ferrets; assay type: functional; method in brief: as §3
# Mustela putorius furo [31] = assay: In vivo antagonism of cisplatin-induced emesis in ferret measured as percentage protection for twice the dose of 3 mg/kg and in 2 ferrets; assay type: functional; method in brief: as §3
# Mustela putorius furo [32] = assay: In vivo antagonism of cisplatin-induced emesis in ferret measured as percentage protection for twice the dose of 3 mg/kg and in 3 ferrets; assay type: functional; conditions: 3 mg/kg; method in brief: as §3
# Canis familiaris [33] = assay: In viov antagonism of cisplatin-induced emesis in dog measured as percentage protection for twice the dose of 1 mg/kg in 2 dogs; assay type: functional, Canis lupus familiaris; method in brief: as §2
# Mustela putorius furo [34] = assay: In vivo antagonism of cisplatin-induced emesis in ferret measured as percentage protection for twice the dose of 1 mg/kg and in 3 ferrets; assay type: functional; conditions: 1 mg/kg; method in brief: as §3
# Mustela putorius furo [35] = assay: In vivo antagonism of cisplatin-induced emesis in ferret measured as percentage protection for twice the dose of 0.3 mg/kg and in 3 ferrets; assay type: functional; conditions: 0.3 mg/kg; method in brief: as §3
# Mustela putorius furo [36] = assay: In vivo antagonism of cisplatin-induced emesis in ferret measured as emetic episodes, twice the dose of 1 mg/kg and in 3 ferrets; assay type: functional; conditions: 1 mg/kg; method in brief: as §3
smiles,measurement,setting,value
CCN(CC)CCNC(=O)c1cc(Cl)c(N)cc1OC(C)C(C)=O (stereo unspecified) [BATANOPRIDE],Emetic episodes,Mustela putorius furo [1],2.5
same,Protection,Canis familiaris [2],86% and 100%
same,ED50,[3],> 40 mg/kg
same,Emetic episodes,Canis familiaris [4],0.5
same,Emetic episodes,Canis familiaris [5],5
same,ED50,Mustela putorius furo [6],0.14 mg/kg
same,Protection,Mustela putorius furo [7],64%
same,Protection,Canis familiaris [8],60%
same,Emetic episodes,Canis familiaris [9],1.6
same,Emetic episodes,Mustela putorius furo [10],0.5
same,Protection,Canis familiaris [11],87%
same,ED50,[12],> 40 mg/kg
same,Emetic episodes,Mustela putorius furo [13],0.3
same,Protection,Mustela putorius furo [14],96% and 54%
same,Protection,Mustela putorius furo [15],96%
same,Protection,Mustela putorius furo [16],53%
same,Protection,Mustela putorius furo [17],93%
same,Emetic episodes,Mustela putorius furo [18],3.3
same,Protection,Canis familiaris [19],96%
same,Emetic episodes,Mustela putorius furo [20],0.3
same,Emetic episodes,Mustela putorius furo [21],3.3
same,Emetic episodes,Canis familiaris [22],1.5
same,Protection,Canis familiaris [23],58%
same,IC50,D(2) dopamine receptor,> 1000 nM
same,ED50,Canis familiaris [24],0.05 mg/kg
same,Emetic episodes,Canis familiaris [25],0.5
same,Protection,Mustela putorius furo [26],90%
same,ED50,[27],> 3 mg/kg
same,Emetic episodes,Mustela putorius furo [28],1
same,Emetic episodes,Canis familiaris [29],0
CCN(CC)CCNC(=O)c1cc(Cl)c(N)cc1OCOCCOC,ED50,[3],> 40 mg/kg
same,Emetic episodes,Canis familiaris [4],3.5
same,Emetic episodes,Mustela putorius furo [30],0
same,Protection,Mustela putorius furo [31],100%
same,ED50,[12],> 40 mg/kg
same,Protection,Canis familiaris [19],72%
same,IC50,D(2) dopamine receptor,> 1000 nM
same,ED50,[27],> 3 mg/kg
CCN(CC)CCNC(=O)c1cc(Cl)c(N)cc1OC(C)C(C)O (stereo in doubt; 8g),Protection,Mustela putorius furo [32],86%
same,Emetic episodes,Canis familiaris [4],0
same,Protection,Canis familiaris [33],100%
same,Protection,Canis familiaris [8],62%
same,Protection,Canis familiaris [11]; 0.3 mg/kg,100%
same,Emetic episodes,Mustela putorius furo [13]; 3 mg/kg,1
same,Protection,Mustela putorius furo [34],82%
same,Emetic episodes,Canis familiaris [22]; 0.3 mg/kg,0
same,IC50,D(2) dopamine receptor,> 1000 nM
same,Protection,Mustela putorius furo [35],49%
same,Emetic episodes,Canis familiaris [25],4
same,Emetic episodes,Mustela putorius furo [36],1.3
same,Emetic episodes,Mustela putorius furo [28]; 0.3 mg/kg,0.7
